ChEMBL document CHEMBL5154796, “Chemical synthesis and pharmacological properties of heparin pentasaccharide analogues” (Eur J Med Chem, 2022)
pIC50: −log10 of the molar value. The source made the active and inactive calls. The calls are words filed in the database; no cut-off is given here.

How the values were obtained:
[1] = Tmax in Sprague-Dawley rat at 100 nmol/kg, sc; type: ADME; conditions: in vivo
Summary of the method: (§1)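 Plasma level read from anti-FXa activity against a standard curve built by spiking pooled rat platelet-poor plasma with graded compound. Noncompartmental analysis; n = 4-6, mean ± SEM.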

[2] = test system: Plasma; assay: Anticoagulant activity in human plasma assessed as prolongation of thrombin time by measuring concentration required to double TT incubated for 3 mins by coagulometer analysis; type: functional; conditions: 0.05 h
[3] = test system: Rattus norvegicus; assay: Antithrombotic activity in Sprague-Dawley rat model of blood stasis-induced venous thrombosis assessed as inhibition of thrombosis rate at 30 nmol/kg, sc measured after 2 hrs relative to control; type: functional
Summary of the method: (§2)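 Stasis/thromboplastin vena cava model in male SD rats 2 h after s.c. dosing at 30, 100 or 300 nmol/kg. Thrombus dried 24 h at 50 °C and weighed, then expressed as % of mean thrombus mass in the saline group (100% = no inhibition); n = 8-10, mean ± SEM.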

[4] = test system: Plasma; assay: Anticoagulant activity in human platelet poor plasma assessed as inhibition of thrombin generation incubated for 3 mins by calibrated automated thrombogram analysis; type: functional, cell-free; conditions: 0.05 h
Summary of the method: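 Thrombin generation triggered in human platelet-poor plasma by a phospholipid/tissue factor reagent, monitored by calibrated automated thrombogram with readings every 15 s. Total thrombin taken as area under the thrombin-time curve; IC50 from dose-response. Triplicate.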

[5] = Volume of distribution in Sprague-Dawley rat at 100 nmol/kg, sc; type: ADME; conditions: in vivo; summary of the method: as §1
[6] = test system: Plasma; assay: Anticoagulant activity in human plasma assessed as prolongation of prothrombin time by measuring concentration required to double PT incubated for 3 mins by coagulometer analysis; type: functional; conditions: dose 128 µg/ml, 0.05 h
[7] = Half life in Sprague-Dawley rat at 100 nmol/kg, sc; type: ADME; conditions: in vivo; summary of the method: as §1
[8] = test system: Plasma; assay: Anticoagulant activity in human plasma assessed as prolongation of activated partial thromboplastin time by measuring concentration required to double APTT incubated for 3 mins by coagulometer analysis; type: functional; conditions: 0.05 h
Summary of the method: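 Standard human plasma (45 µL) plus sample (5 µL), 2 min at 37 °C, then APTT reagent for 3 min, then CaCl2; clotting time read on a coagulometer. Clotting time versus concentration fitted linearly; EC2.0 is the concentration doubling clotting time. Run in duplicate.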

[9] = test system: Rattus norvegicus; assay: Antithrombotic activity in Sprague-Dawley rat model of blood stasis-induced venous thrombosis assessed as inhibition of thrombosis rate at 300 nmol/kg, sc measured after 2 hrs relative to control; type: functional; summary of the method: as §2
[10] = AUC (0 to 32 hrs) in Sprague-Dawley rat at 100 nmol/kg, sc measured after 32 hrs; type: ADME, organism-based; set-up: time 32 hrs, dose 100 nmol/kg, route sc; conditions: in vivo; summary of the method: as §1
[11] = target: T1, Coagulation factor X (Homo sapiens, UniProt P00742); assay: Inhibition of coagulation factor Xa (unknown origin) using chromogenic substrate incubated for 7 min in presence of antithrombin by absorbance based assay
T1 sequence (P00742 41-179 limits assumed): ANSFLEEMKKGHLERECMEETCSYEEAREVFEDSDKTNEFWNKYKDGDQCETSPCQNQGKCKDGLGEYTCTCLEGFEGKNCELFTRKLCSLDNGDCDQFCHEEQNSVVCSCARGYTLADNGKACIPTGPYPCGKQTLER
T1 sequence (P00742 235-488 limits assumed): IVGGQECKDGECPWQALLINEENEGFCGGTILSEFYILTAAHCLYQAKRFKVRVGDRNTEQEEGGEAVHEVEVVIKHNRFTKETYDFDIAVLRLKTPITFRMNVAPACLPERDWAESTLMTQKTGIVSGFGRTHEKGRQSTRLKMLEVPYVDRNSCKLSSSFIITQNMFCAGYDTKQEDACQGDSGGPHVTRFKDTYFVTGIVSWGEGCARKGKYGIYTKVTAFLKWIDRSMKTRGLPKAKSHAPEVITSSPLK

[12] = test system: Rattus norvegicus; assay: Antithrombotic activity in Sprague-Dawley rat model of blood stasis-induced venous thrombosis assessed as inhibition of thrombosis rate at 100 nmol/kg, sc measured after 2 hrs relative to control; type: functional; summary of the method: as §2
[13] = Cmax in Sprague-Dawley rat at 100 nmol/kg, sc; type: ADME; set-up: dose 100 nmol/kg, route sc; conditions: in vivo; summary of the method: as §1
[14] = target: T1, Coagulation factor X; assay: Inhibition of heparin binding to factor 10a using chromogenic substrate incubated for 7 min by absorbance based assay
[15] = AUC (0 to infinity) in Sprague-Dawley rat at 100 nmol/kg, sc; type: ADME; set-up: time infinity, dose 100 nmol/kg, route sc; conditions: in vivo; for AUC(0-inf): Sprague-Dawley, 100 nmol/kg; summary of the method: as §1
[16] = test system: Rattus norvegicus; assay: Antithrombotic activity in Sprague-Dawley rat model of blood stasis-induced venous thrombosis assessed as inhibition of thrombosis rate at 100 nmol/kg, sc measured after 1 hr relative to control; type: functional
Summary of the method: (§3)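 Male SD rats given 100 nmol/kg s.c.; at 1 or 3 h, anesthetized with 10% chloral hydrate ([…]). Vena cava loosely ligated, collaterals tied, 2% rabbit thromboplastin given i.v., stasis 20 s later and held 20 min. Thrombus removed, dried 24 h at 50 °C, weighed; inhibition versus saline group; n = 6, mean ± SEM.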

[17] = test system: Mus musculus; assay: Antithrombotic activity in mouse model of tail-bleeding assessed as increase in blood loss at 2000 nmol/kg, sc; type: functional, organism-based
Summary of the method: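 Mouse tail-cut bleeding: 2000 nmol/kg s.c., tail cut 1.5 h after dosing, blood loss measured in µL; normal saline negative control; n ≥ 6, mean ± SEM, one-way ANOVA.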

[18] = Clearance in Sprague-Dawley rat at 100 nmol/kg, sc; type: ADME; conditions: in vivo; summary of the method: as §1
[19] = test system: Rattus norvegicus; assay: Antithrombotic activity in Sprague-Dawley rat model of blood stasis-induced venous thrombosis assessed as inhibition of thrombosis rate at 100 nmol/kg, sc measured after 3 hrs; type: functional, organism-based; summary of the method: as §3
[20] = test system: Rattus norvegicus; assay: Antithrombotic activity in Sprague-Dawley rat model of blood stasis-induced venous thrombosis assessed as inhibition of thrombosis rate at 100 nmol/kg, sc measured after 1 hr; type: functional, organism-based; summary of the method: as §3

Structure (SMILES) | Tmax [1] | 2TT [2] | inhibition in vivo at 0.03 µmol/kg [3] | pIC50 [4] | Vd [5] | EC [6] | half-life [7] | EC [8] | inhibition in vivo at 0.3 µmol/kg [9] | AUC(0-t) at 32 h [10] | pIC50 [11] | inhibition in vivo at 0.1 µmol/kg [12] | Cmax [13] | pIC50 [14] | inhibition in vivo at 0.1 µmol/kg [16] | inhibition [9] | inhibition [12] | AUC(0-inf) [15] | CL/F [18] | inhibition [19] | other results
CO[C@H]1O[C@H](COS(=O)(=O)[O-])[C@@H](O[C@@H]2O[C@@H](C(=O)[O-])[C@@H](O[C@H]3O[C@H](COS(=O)(=O)[O-])[C@@H](O[C@@H]4O[C@H](C(=O)[O-])[C@@H](O[C@H]5O[C@H](COS(=O)(=O)[O-])[C@@H](O)[C@H](O)[C@H]5OS(=O)(=O)[O-])[C@H](OC)[C@H]4O)[C@H](OS(=O)(=O)[O-])[C@H]3OS(=O)(=O)[O-])[C@H](OC)[C@H]2OS(=O)(=O)[O-])[C@H](OS(=O)(=O)[O-])[C@H]1OS(=O)(=O)[O-].[Na+].[Na+].[Na+].[Na+].[Na+].[Na+].[Na+].[Na+].[Na+].[Na+].[Na+] | 2 h | >128 µg/mL | < 15% | 4.91 | 0.058 L/kg | >128 µg/mL | 6.1 h | 40.83 µM | 93.1% | 17600 ng·h/mL | 6.85 | > 70% | 2040 ng/mL | 6.14 | 77.8% | – | – | – | – | – | AUC [15]: 19053.2 ng·h/mL
CO[C@H]1O[C@H](COS(=O)(=O)[O-])[C@@H](O[C@@H]2O[C@@H](C(=O)[O-])[C@@H](O[C@H]3O[C@H](COS(=O)(=O)[O-])[C@@H](O[C@@H]4O[C@H](C(=O)[O-])[C@@H](O[C@H]5O[C@H](COS(=O)(=O)[O-])[C@@H](OC)[C@H](OS(=O)(=O)[O-])[C@H]5OS(=O)(=O)[O-])[C@H](OC)[C@H]4OC(C)=O)[C@H](OS(=O)(=O)[O-])[C@H]3OS(=O)(=O)[O-])[C@H](OC)[C@H]2OS(=O)(=O)[O-])[C@H](OS(=O)(=O)[O-])[C@H]1OS(=O)(=O)[O-].[Na+].[Na+].[Na+].[Na+].[Na+].[Na+].[Na+].[Na+].[Na+].[Na+].[Na+].[Na+] | 2 h | >128 µg/mL | 33.2% | 4.83 | 0.136 L/kg | >128 µg/mL | 15.1 h | 32.47 µM | – | 12800 ng·h/mL | 7.05 | – | 1140 ng/mL | 5.95 | – | Active | Active | 15100 ng·h/mL | 0.283 mL/min/kg | Active | Activity [17]: Active
CO[C@H]1O[C@H](COS(=O)(=O)[O-])[C@@H](O[C@@H]2O[C@@H](C(=O)[O-])[C@@H](O[C@H]3O[C@H](COS(=O)(=O)[O-])[C@@H](O[C@@H]4O[C@H](C(=O)[O-])[C@@H](O[C@H]5O[C@H](COS(=O)(=O)[O-])[C@@H](O)[C@H](O)[C@H]5NS(=O)(=O)[O-])[C@H](O)[C@H]4O)[C@H](OS(=O)(=O)[O-])[C@H]3NS(=O)(=O)[O-])[C@H](O)[C@H]2OS(=O)(=O)[O-])[C@H](O)[C@H]1NS(=O)(=O)[O-].[Na+].[Na+].[Na+].[Na+].[Na+].[Na+].[Na+].[Na+].[Na+].[Na+] [FONDAPARINUX SODIUM] | 0.6 h | >128 µg/mL | < 15% | 4.84 | 0.097 L/kg | >128 µg/mL | 1.2 h | 51.2 µM | 59.3% | 1070 ng·h/mL | 7.00 | – | 519 ng/mL | 5.72 | 55.7% | – | Active | 1120 ng·h/mL | 3.98 mL/min/kg | – | inhibition [20]: Active
CO[C@H]1O[C@H](COS(=O)(=O)[O-])[C@@H](O[C@@H]2O[C@@H](C(=O)[O-])[C@@H](O[C@H]3O[C@H](COS(=O)(=O)[O-])[C@@H](O[C@@H]4O[C@H](C(=O)[O-])[C@@H](O[C@H]5O[C@H](COS(=O)(=O)[O-])[C@@H](O)[C@H](OS(=O)(=O)[O-])[C@H]5OS(=O)(=O)[O-])[C@H](OC)[C@H]4O)[C@H](OS(=O)(=O)[O-])[C@H]3OS(=O)(=O)[O-])[C@H](OC)[C@H]2OS(=O)(=O)[O-])[C@H](OS(=O)(=O)[O-])[C@H]1OS(=O)(=O)[O-].[Na+].[Na+].[Na+].[Na+].[Na+].[Na+].[Na+].[Na+].[Na+].[Na+].[Na+].[Na+] | 1 h | >128 µg/mL | 39.5% | 4.91 | 0.183 L/kg | >128 µg/mL | 4.8 h | 33.05 µM | – | 6350 ng·h/mL | 7.02 | – | 1250 ng/mL | 6.11 | – | Active | Active | 6750 ng·h/mL | 0.633 mL/min/kg | – | inhibition [20]: Active
CO[C@H]1O[C@H](COS(=O)(=O)[O-])[C@@H](O[C@@H]2O[C@@H](C(=O)[O-])[C@@H](O[C@H]3O[C@H](COS(=O)(=O)[O-])[C@@H](O[C@@H]4O[C@H](C(=O)[O-])[C@@H](O[C@H]5O[C@H](COS(=O)(=O)[O-])[C@@H](O)[C@H](OC)[C@H]5OS(=O)(=O)[O-])[C@H](OC)[C@H]4O)[C@H](OS(=O)(=O)[O-])[C@H]3OS(=O)(=O)[O-])[C@H](OC)[C@H]2OS(=O)(=O)[O-])[C@H](OS(=O)(=O)[O-])[C@H]1OS(=O)(=O)[O-].[Na+].[Na+].[Na+].[Na+].[Na+].[Na+].[Na+].[Na+].[Na+].[Na+].[Na+] | 1.5 h | >128 µg/mL | 48.6% | 4.90 | 0.131 L/kg | >128 µg/mL | 6.2 h | 48.78 µM | 89.5% | 14200 ng·h/mL | 6.97 | > 70% | 2020 ng/mL | 6.10 | 56.9% | – | – | 15500 ng·h/mL | 0.35 mL/min/kg | Active | –
